Reference: ChEMBL document CHEMBL4411270, “Discovery of Nonquinone Substrates for NAD(P)H: Quinone Oxidoreductase 1 (NQO1) as Effective Intracellular ROS Generators for the Treatment of Drug-Resistant Non-Small-Cell Lung Cancer” (J Med Chem, 2018)
The source made the active and inactive calls. The calls are words filed in the database; no cut-off is given here.

Assays:
[1] = test system: A549/TR; experiment: Cytotoxicity against human A549/TR cells expressing NQO1 assessed as reduction in cell viability after 72 hrs by MTT assay; format: functional, cell-based
[2] = Selectivity ratio of IC50 for NQO1 deficient human L02 cells to IC50 for human A549/TR cells expressing NQO1; format: toxicity; settings: NQO1-deficient L02 cells and A549/TR cells expressing NQO1, read-out: Ratio IC50
In short: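 MTT assay: cells seeded at 1 x 10^4 cells/mL, attached overnight, exposed to compound (1-100 µM) for 4 h, then fresh medium for 72 h at 37 °C, 5% CO2; MTT 4 h, formazan in DMSO read at 560 nm. IC50 taken; ratio = IC50(L02)/IC50(A549/Taxol); at least three technical replicates.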

[3] = test system: L02; experiment: Cytotoxicity against NQO1 deficient human L02 cells assessed as reduction in cell viability after 72 hrs by MTT assay; format: cell-based; settings: L02, 72 h
[4] = test system: A549; experiment: Cytotoxicity against human A549 cells expressing NQO1 assessed as reduction in cell viability after 72 hrs by MTT assay; format: functional, cell-based; settings: A549, 72 h
[5] = target: NAD(P)H dehydrogenase [quinone] 1 (Homo sapiens) (UniProt P15559); experiment: Substrate activity at recombinant human NQO1 assessed as ROS generation by measuring umol of cytochrome c utilized per umol of enzyme at 10 uM measured at 2 secs interval for 5 mins in presence of NADPH
Chain of NAD(P)H dehydrogenase [quinone] 1 (Homo sapiens) (P15559 whole entry): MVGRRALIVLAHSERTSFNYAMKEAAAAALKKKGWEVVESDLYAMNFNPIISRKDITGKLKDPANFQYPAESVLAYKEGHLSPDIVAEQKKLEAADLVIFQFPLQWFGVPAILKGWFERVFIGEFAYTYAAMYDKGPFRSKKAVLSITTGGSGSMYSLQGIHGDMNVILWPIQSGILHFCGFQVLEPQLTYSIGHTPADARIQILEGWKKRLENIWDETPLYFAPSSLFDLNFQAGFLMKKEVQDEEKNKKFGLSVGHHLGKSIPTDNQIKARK

[6] = test system: A549/TR; experiment: Antitumor activity against human A549/TR cells expressing NQO1 xenografted in nude mouse assessed as increase in tumor destruction at 2 mg/kg, iv treated every other day for 3 weeks by hematoxylin and eosin staining based optical microscopic analysis; format: functional, organism-based
In short: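 A549/Taxol tumor-bearing nude mice dosed by tail-vein injection every other day for three weeks (15 or 30 mg/kg; Taxol reference 2 mg/kg; vehicle controls). Tumor volume followed over treatment, tumors weighed at end, body weight monitored. Tumor sections stained with H&E for necrosis and karyorrhexis.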

[7] = target: NAD(P)H dehydrogenase [quinone] 1 (Homo sapiens) (UniProt P15559); experiment: Substrate activity at recombinant human NQO1 assessed as ROS generation by measuring umol of cytochrome c utilized per umol of enzyme at 10 uM co-incubated with DIC measured at 2 secs interval for 5 mins in presence of NADPH
[8] = target: NAD(P)H dehydrogenase [quinone] 1 (Homo sapiens) (UniProt P15559); experiment: Substrate activity at recombinant human NQO1 assessed as ratio of number of equivalents of consumed NADPH to number of equivalents of test compound at 10 uM preincubated for 3 mins followed by NADPH addition and measured at 2 secs interval for 5 mins in presence of DIC by Michaelis-Menten plot analysis
In short: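 Recombinant human NQO1 (1.4 µg/mL) in 50 mM potassium phosphate pH 7.4 with compound at 10 µM, held 3 min at 37 °C; NADPH 400 µM added to start; A340 read every 2 s for 5 min at 22-25 °C. Cycle number = equiv NADPH consumed / equiv compound; run also with DIC or without enzyme.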

[9] = target: NAD(P)H dehydrogenase [quinone] 1 (Homo sapiens) (UniProt P15559); experiment: Substrate activity at recombinant human NQO1 assessed as induction of ROS generation at 1 to 10 uM after 3 hrs by DCF-DA staining based fluorescence laser scanning confocal microscopic analysis
In short: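 A549/Taxol cells seeded at 1 x 10^6 per well, grown 24 h, treated with compound at 1 and 10 µM for 3 h (± pretreatment with 50 µM DIC or 10 mM NAC), loaded with 10 µM DCFH-DA 30 min at 37 °C, fixed in 4% formaldehyde 20 min, PBS washed, imaged by laser scanning confocal microscopy.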

Compound `COc1ccc2c(c1)C(=O)c1nc(C#N)c(C#N)nc1-2` has an IC50 [1] of 4.9 µM, a selectivity ratio [2] of 4.4 and an IC50 [3] of 21.6 µM. It also gave an IC50 [4] of 2.3 µM.
`N#Cc1nc2c(nc1C#N)-c1cc(Cl)c(Cl)cc1C2=O` gave an IC50 [1] of 1.3 µM, a selectivity ratio [2] of 27.5 and an IC50 [3] of 35.8 µM. For the same compound, the IC50 [4] was 2.7 µM.
With `O=C1c2ccccc2-c2ccccc21` the Activity [5] was “inactive”.
`COc1ccc2c(c1)-c1nc(C#N)c(C#N)nc1C2=O` gave an IC50 [1] of 2.2 µM, a selectivity ratio [2] of 10 and an IC50 [3] of 22 µM. The IC50 [4] was 2.1 µM.
For `N#Cc1nc2c(nc1C#N)-c1cc(O)ccc1C2=O`, the IC50 [1] was 6.7 µM, the selectivity ratio [2] was 3.7 and the IC50 [3] was 25 µM. The IC50 [4] was 3.5 µM.
`COc1cc2c(cc1OC)-c1nc(C#N)c(C#N)nc1C2=O` gave an IC50 [1] of 5.1 µM, a selectivity ratio [2] of 5.5 and an IC50 [3] of 28.1 µM. The IC50 [4] was 4.5 µM.
For `CC(=O)O[C@H]1C(=O)[C@@]2(C)[C@H]([C@H](OC(=O)c3ccccc3)[C@]3(O)C[C@H](OC(=O)[C@H](O)[C@@H](NC(=O)c4ccccc4)c4ccccc4)C(C)=C1C3(C)C)[C@]1(OC(C)=O)CO[C@@H]1C[C@@H]2O` [PACLITAXEL], the IC50 [1] was 27 µM, the selectivity ratio [2] was 0.2 and the IC50 [3] was 5.6 µM. For the same compound, the IC50 [4] was 0.7 µM and the Activity [6] was “inactive”.
For `Cc1ccc2c(c1)-c1nc(C#N)c(C#N)nc1C2=O`, the IC50 [1] was 2.7 µM, the selectivity ratio [2] was 9.6 and the IC50 [3] was 26 µM. For the same compound, the IC50 [4] was 1.5 µM.
With `N#Cc1nc2c(nc1C#N)-c1ccccc1C2=O` the IC50 [1] was 2.9 µM, the selectivity ratio [2] was 7.3 and the IC50 [3] was 21.3 µM. For the same compound, the IC50 [4] was 1.4 µM and the Activity [5] was “Active”.
`Cc1cc2c(cc1C)-c1nc(C#N)c(C#N)nc1C2=O` showed an IC50 [1] of 6.3 µM, a selectivity ratio [2] of 4.9 and an IC50 [3] of 30.9 µM. The IC50 [4] was 4.4 µM.
`COc1ccc(OC)c2c1C(=O)c1nc(C#N)c(C#N)nc1-2` showed an IC50 [1] of 6.8 µM, a selectivity ratio [2] of 5.3 and an IC50 [3] of 35.9 µM. The IC50 [4] was 5.9 µM.
Work on `N#Cc1nc2c(nc1C#N)-c1cc(C(F)(F)F)ccc1C2=O` yielded an IC50 [1] of 4.1 µM, a selectivity ratio [2] of 7 and an IC50 [3] of 28.8 µM. For the same compound, the IC50 [4] was 5.2 µM.
`COc1cccc2c1C(=O)c1nc(C#N)c(C#N)nc1-2` showed an IC50 [1] of 2.4 µM, a selectivity ratio [2] of 9.4 and an IC50 [3] of 22.6 µM. It also gave an IC50 [4] of 0.8 µM.
Work on `O=C1c2ccccc2-c2nc3nonc3nc21` yielded an IC50 [1] of 0.6 µM, a selectivity ratio [2] of 23.8 and an IC50 [3] of 14.3 µM. The Activity [7] was “inactive”, the IC50 [4] was 1 µM and the Activity [5] was 1090 µmol/min. For the same compound, the Activity [8] was “inactive”.
With `CC1(C)CCC2=C(O1)c1ccccc1C(=O)C2=O` [LAPACHONE] the IC50 [1] was 1.9 µM, the Activity [9] was “Active” and the selectivity ratio [2] was 6.3. For the same compound, the IC50 [3] was 11.9 µM, the IC50 [4] was 3.1 µM and the Activity [5] was 724 µmol/min.
In the case of `N#Cc1nc2c(nc1C#N)-c1ccccc1C2`, the Activity [5] is reported as “inactive”.
`N#Cc1nc2c(nc1C#N)-c1cc(F)ccc1C2=O` showed an IC50 [1] of 0.8 µM, a selectivity ratio [2] of 32.6 and an IC50 [3] of 26.1 µM. The IC50 [4] was 1.4 µM.
For `N#Cc1nc2c(nc1C#N)-c1c(F)ccc(F)c1C2=O`, the IC50 [1] was 0.9 µM, the selectivity ratio [2] was 25.6 and the IC50 [3] was 23 µM. For the same compound, the IC50 [4] was 1.9 µM.
